Activity calls are given as the source filed them. No cut-off for these calls is given here.
Tests used:
[1] = tested on: Rattus norvegicus; experiment: Antihepatotoxic activity against CCl4-induced liver damage in rat assessed as decrease in serum SGOT level at 10 mg/kg, po by calorimetric assay (reference value: 74.52 +/- 0.695 IU/L); type: functional
[2] = tested on: Rattus norvegicus; experiment: Antihepatotoxic activity against CCl4-induced liver damage in rat assessed as decrease in serum SGPT level at 10 mg/kg, po by calorimetric assay (reference value: 85.27 +/- 2.05 IU/L); type: functional
[3] = tested on: Rattus norvegicus; experiment: Antihepatotoxic activity against CCl4-induced liver damage in rat assessed as decrease in ALP level at 10 mg/kg, po after 1 hr by photoelectric reading analysis (reference value: 66.157 +/- 2.886 KA); type: functional
[4] = tested on: Rattus norvegicus; experiment: Antihepatotoxic activity against CCl4-induced liver damage in rat assessed as increase in total protein level at 10 mg/kg, po (reference value: 3.54 +/- 0.67 g/dl); type: functional
[5] = tested on: Rattus norvegicus; experiment: Antihepatotoxic effect against CCl4-induced liver damage in rat assessed as appearance of normal parenchyma at 10 mg/kg, po by microscopic examination-based histopathological analysis; type: functional, organism-based; parameters: dose 10 mg/kg
In short: (§1)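 Livers taken from Wistar rats (n = 5 per group) dosed with CCl4 1.5 ml/kg p.o. plus agents at 10 mg/kg p.o.; silymarin reference and normal controls included. Liver sections examined microscopically and scored descriptively for necrosis, inflammation, sinusoidal dilatation, central vein appearance, cytoplasmic staining, parenchyma and vascular change.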

[6] = tested on: Rattus norvegicus; experiment: Antihepatotoxic effect against CCl4-induced liver damage in rat assessed as appearance of sinusoidal dilution in centrizonal area at 10 mg/kg, po by microscopic examination-based histopathological analysis; type: functional, organism-based; parameters: dose 10 mg/kg; in short: as §1
[7] = tested on: Rattus norvegicus; experiment: Antihepatotoxic effect against CCl4-induced liver damage in rat assessed as appearance of moderate sinusoidal dilution around central vein at 10 mg/kg, po by microscopic examination-based histopathological analysis; type: functional, organism-based; parameters: dose 10 mg/kg; in short: as §1
[8] = tested on: Rattus norvegicus; experiment: Antihepatotoxic effect against CCl4-induced liver damage in rat assessed as fine vascular changes in hepatocytes at 10 mg/kg, po by microscopic examination-based histopathological analysis; type: functional, organism-based; parameters: dose 10 mg/kg; conditions: Hepatocyte; in short: as §1
[9] = tested on: Rattus norvegicus; experiment: Antihepatotoxic effect against CCl4-induced liver damage in rat assessed as appearance of uniformly stained cytoplasm at 10 mg/kg, po by microscopic examination-based histopathological analysis; type: functional, organism-based; parameters: dose 10 mg/kg; in short: as §1
[10] = tested on: Rattus norvegicus; experiment: Antihepatotoxic effect against CCl4-induced liver damage in rat assessed as appearance of mild dilution of sinusoidal spaces at 10 mg/kg, po by microscopic examination-based histopathological analysis; type: functional, organism-based; parameters: dose 10 mg/kg; conditions: Sinusoidal space; in short: as §1
[11] = tested on: Rattus norvegicus; experiment: Antihepatotoxic effect against CCl4-induced liver damage in rat assessed as appearance of visible central vein at 10 mg/kg, po by microscopic examination-based histopathological analysis; type: functional, organism-based; parameters: dose 10 mg/kg; in short: as §1
[12] = tested on: Rattus norvegicus; experiment: Antihepatotoxic effect against CCl4-induced liver damage in rat assessed as absence of necrosis at 10 mg/kg, po by microscopic examination-based histopathological analysis; type: functional, organism-based; parameters: dose 10 mg/kg; in short: as §1
[13] = tested on: Rattus norvegicus; experiment: Antihepatotoxic effect against CCl4-induced liver damage in rat assessed as appearance of little dilution at 10 mg/kg, po by microscopic examination-based histopathological analysis; type: functional, organism-based; parameters: dose 10 mg/kg; in short: as §1
[14] = tested on: Rattus norvegicus; experiment: Antihepatotoxic effect against CCl4-induced liver damage in rat assessed as appearance of clear central vein at 10 mg/kg, po by microscopic examination-based histopathological analysis; type: functional, organism-based; parameters: dose 10 mg/kg; in short: as §1
[15] = tested on: Rattus norvegicus; experiment: Antihepatotoxic effect against CCl4-induced liver damage in rat assessed as appearance of moderate sinusoidal dilution at 10 mg/kg, po by microscopic examination-based histopathological analysis; type: functional, organism-based; parameters: dose 10 mg/kg; in short: as §1

Compound	Activity [1]	Activity [2]	Activity [3]	Activity [4]	Activity [5]	Activity [6]	Activity [7]	Activity [8]	Activity [9]	Activity [10]	Activity [11]	Activity [12]	Activity [13]	Activity [14]	Activity [15]
COc1ccc(C2=NNC(c3ccc4c(c3)OCCO4)C2)cc1OC (stereo not drawn)	58.85 IU/L	64.95 IU/L	49.48 KA	3.82 g/dL	Active	Active	–	–	–	–	–	–	–	–	–
c1ccc(C2=NNC(c3ccc4c(c3)OCCO4)C2)cc1 (stereo not drawn)	62.85 IU/L	65 IU/L	53.14 KA	4.04 g/dL	–	–	Active	Active	–	–	–	–	–	–	–
SILYMARIN	56.2 IU/L	61.3 IU/L	48.6 KA	4.2 g/dL	–	–	–	–	Active	Active	Active	Active	–	–	–
Clc1ccc(C2=NNC(c3ccc4c(c3)OCCO4)C2)cc1 (stereo not drawn)	63.42 IU/L	65.81 IU/L	46.06 KA	3.91 g/dL	–	–	Active	Active	–	–	–	–	–	–	–
Cc1cccc(C2=NNC(c3ccc4c(c3)OCCO4)C2)c1 (stereo not drawn)	64.85 IU/L	64.13 IU/L	55.74 KA	3.98 g/dL	–	–	–	–	–	–	–	–	Active	Active	–
Oc1ccc(C2=NNC(c3ccc4c(c3)OCCO4)C2)c(O)c1 (stereo not drawn)	58.57 IU/L	62.09 IU/L	58.22 KA	3.82 g/dL	Active	–	–	–	–	–	–	–	–	–	Active
